Reference: PubChem BioAssay AID1296 (Columbia University Molecular Screening Center, 2008)
The campaign covered roughly 130,000 compounds. About 1,000 (0.77%) were called active. Inconclusive results (about 1%) are left out.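 How the source made its calls: active means activation at 2 µM above a set limit, confirmed on inspection of the cell images; inconclusive means above the set limit but not confirmed on image inspection; inactive means the rest.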 Shown is part of a subset that was picked to be rich in actives.

Assay: insulin gene promoter stimulation in islet cells – imaging, TRM-6 cells, eGFP reporter, cell count, primary screen (AID 1296);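 on activation: share of cells whose green reporter signal exceeds an intensity cutoff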
Details: at 2 µM; activation: stronger effect = higher value, plate-scaled: unstimulated 0, stimulated control 100; normalized cell count: measured here: cell count (toxicity)
How it was run: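 material = TRM-6 human fetal islet cells, insulin promoter–eGFP reporter | input = 1,000 TRM-6 cells seeded per well | benchmarks = stimulated versus unstimulated wells as plate controls | measured by = automated fluorescence imaging of paraformaldehyde-fixed, Hoechst-counterstained cells, green channel | schedule = compound exposure 48 h, 37 °C | reagent = tamoxifen at 0.75 µM added at seeding for reporter induction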
With `COC(=O)c1ccc(Cc2ccccc2)o1` the activation was -92.9% (inactive) and the normalized cell count was 83.1%.
For `O=C(NNc1ncnc2c1cnn2-c1ccccc1)c1ccco1`, the activation was 500% (active) and the normalized cell count was 142%.
In the case of `COc1cc(NC(=S)NCCSc2ccc(C)cc2)cc(OC)c1`, the activation is reported as -3.12% (inactive) and the normalized cell count is reported as 116%.
For `Cc1nnc(SCc2cccc(Cl)c2)n(N)c1=O`, the activation was 508% (active) and the normalized cell count was 36.8%.
For `COc1cc(NS(=O)(=O)c2ccc(N=Cc3c(C)[nH]n(-c4ccccc4)c3=O)cc2)nc(OC)n1`, the activation was 3.7% (inactive) and the normalized cell count was 98.8%.
For `Cc1cc(C)cc(NC(=O)CSc2ccccc2)c1`, the activation was 525% (active) and the normalized cell count was 53.5%.
In the case of `CC(C)(C)NCCCOc1ccc(Cl)cc1C(C)(C)C`, the activation is reported as 108% (inactive) and the normalized cell count is reported as 74%.
In the case of `CCOC(=O)c1c(NC(=O)CSc2nnc(C)c(=O)[nH]2)sc2c1CCC2`, the activation is reported as 8.33% (inactive) and the normalized cell count is reported as 125%.
In the case of `Clc1ccc(-c2nnc(-c3ccccc3)nc2N2CCSCC2)cc1`, the activation is reported as -5.41% (inactive) and the normalized cell count is reported as 97.6%.
For `Cc1ccc(-n2c(Cc3cccs3)nnc2SCC(=O)OC(C)C)cc1`, the activation was -7.69% (inactive) and the normalized cell count was 48%.
For `O=C(Nc1ccncc1)c1c(F)cccc1F`, the activation was -5.26% (inactive) and the normalized cell count was 90.9%.
In the case of `CN(c1ccc(OCC(=O)OCC(=O)Nc2cccc([N+](=O)[O-])c2)cc1)S(=O)(=O)c1ccc(F)cc1`, the activation is reported as -8.57% (inactive) and the normalized cell count is reported as 119%.
In the case of `Cc1ccc(C2CC2C(=O)NN)cc1` (centres undefined), the activation is reported as 0% (inactive) and the normalized cell count is reported as 90.7%.
With `CCN1/C(=C/c2ccc3ccc(C)cc3[n+]2CC)Sc2ccccc21` the activation was 567% (active) and the normalized cell count was 10.5%.
In the case of `Cc1ccnc(NC(=O)Cn2ccc([N+](=O)[O-])n2)c1`, the activation is reported as 5.71% (inactive) and the normalized cell count is reported as 124%.
For `O=C(CN1C(=O)NC2(CCCCC2)C1=O)NCCC1=CCCCC1`, the activation was -3.7% (inactive) and the normalized cell count was 86.8%.
In the case of `Cc1cccc(N(C(=O)Cc2cccs2)C(C(=O)NCc2ccco2)c2ccncc2)c1` (centres undefined), the activation is reported as 107% (inactive) and the normalized cell count is reported as 58.7%.
With `CC(C)COP(=O)(c1ccc(N(C)C)cc1)C(Nc1ccccc1)c1cccnc1` (centres undefined) the activation was 2.94% (inactive) and the normalized cell count was 145%.
In the case of `O=C(CSc1nnc(Cn2cnc3ccccc32)o1)c1ccccc1`, the activation is reported as 0% (inactive) and the normalized cell count is reported as 112%.
With `CN1/C(=C\C=C2\N=C(c3ccc(F)cc3)OC2=O)C(C)(C)c2ccccc21` the activation was 121% (active) and the normalized cell count was 53.1%.
With `COc1ccc(C(=O)CSc2n[nH]c(N)n2)cc1` the activation was 7.41% (inactive) and the normalized cell count was 116%.
With `O=C(NC1CC1)c1cccc(Br)c1` the activation was -3.12% (inactive) and the normalized cell count was 91.1%.
With `CCC(=O)/C(=C(/O)c1ccccc1)c1nc2ccccc2[nH]1` the activation was 0% (inactive) and the normalized cell count was 134%.
For `Cc1cccc2cc(CN(Cc3cccs3)C(=S)NCc3ccco3)c(=O)[nH]c12`, the activation was -7.94% (inactive) and the normalized cell count was 94.8%.
With `C=CCc1cccc2cc(C(=O)OCC)c(=O)oc12` the activation was 7.14% (inactive) and the normalized cell count was 70.6%.
With `CCCC1NC(=S)NC(C)=C1C(C)=O` (centres undefined) the activation was 7.14% (inactive) and the normalized cell count was 103%.
With `Cc1ccccc1OCCOc1ccc([N+](=O)[O-])cc1/C=N/n1cnnc1` the activation was 107% (inactive) and the normalized cell count was 5.92%.
With `C=CCOc1c(Br)cc(/C=N\n2nnnc2N)cc1OC` the activation was 0% (inactive) and the normalized cell count was 53.2%.
With `Cc1nc(NC(=O)C2CCCCC2)sc1C` the activation was 0% (inactive) and the normalized cell count was 50%.
In the case of `NC(=O)c1ccc(CN2CCC(Cc3ccccc3)CC2)cc1`, the activation is reported as 347% (active) and the normalized cell count is reported as 40.1%.
With `COC(=O)c1ccccc1NC(=S)NC(=O)c1ccccc1F` the activation was 0% (inactive) and the normalized cell count was 112%.
For `CCN(CC)CCn1c(/N=C/c2cc(Br)ccc2O)nc2ccccc21`, the activation was 149% (inactive) and the normalized cell count was 133%.
In the case of `CCN(CC(=O)NC(=O)NCc1ccccc1)Cc1nc2ccccc2c(=O)[nH]1`, the activation is reported as 8.33% (inactive) and the normalized cell count is reported as 68.7%.
With `COc1ccc(C(=O)NC(=S)NNC(=O)CCc2ccccc2)cc1` the activation was -3.57% (inactive) and the normalized cell count was 91.6%.
In the case of `COC(=O)c1cc(OC)c(OC)cc1NC(=O)CSc1ccc(C)cc1`, the activation is reported as 3.33% (inactive) and the normalized cell count is reported as 108%.
In the case of `COc1ccc(CC(=O)Nc2ccc(-c3nnc(-c4ccccc4)o3)cc2)cc1`, the activation is reported as 6.45% (inactive) and the normalized cell count is reported as 115%.
For `Cc1nn(Cc2ccc(C(=O)N3N=C(C(F)F)CC3(O)C(F)F)cc2)c(C)c1[N+](=O)[O-]` (centres undefined), the activation was 4.44% (inactive) and the normalized cell count was 126%.
In the case of `COc1ccc(N2CCN(C(=O)c3ccc4c(Cl)c5c(nc4c3)CCCC5)CC2)cc1`, the activation is reported as 0% (inactive) and the normalized cell count is reported as 94.9%.
For `Cc1ccc(-c2noc(CSc3nnc(-c4ccccc4)n3C)n2)cc1`, the activation was -8.33% (inactive) and the normalized cell count was 65.9%.
With `CN1CCC(OC(=O)COc2ccc(Cl)cc2Cl)CC1` the activation was 453% (active) and the normalized cell count was 63.1%.
With `CCS(=O)(=O)Nc1cc(C(=O)OC)ccc1C(=O)OC` the activation was -6.67% (inactive) and the normalized cell count was 104%.
With `COCCCNCCOCCOc1ccc(Cl)cc1Br` the activation was 6.67% (inactive) and the normalized cell count was 166%.
For `Cc1cccc(C(=O)N2CCCN(C(=O)c3cccc(C)c3)CC2)c1`, the activation was 3.23% (inactive) and the normalized cell count was 110%.
In the case of `COCCn1c(SCC(=O)Nc2ccc3c(c2)CCC3)nc2ccccc2c1=O`, the activation is reported as 1.3% (inactive) and the normalized cell count is reported as 117%.
For `CC1Cc2ccccc2N1C(=O)CSc1nc2ccccc2o1` (centres undefined), the activation was 7.14% (inactive) and the normalized cell count was 87.7%.
For `CCCC(=O)NC(Nc1ccccc1OC)C(Cl)(Cl)Cl` (centres undefined), the activation was -4.35% (inactive) and the normalized cell count was 88%.
In the case of `CCC(C)(C(=O)NC1CCCCC1)N(C)C(=O)c1ccc2c(c1)OCO2` (centres undefined), the activation is reported as 8.57% (inactive) and the normalized cell count is reported as 95.1%.
With `O=C(Nc1ccccc1)c1ccc2nsnc2c1` the activation was 193% (active) and the normalized cell count was 111%.
For `Cc1cccc(C)c1OC(=O)CSc1nnc(-c2ccccc2)o1`, the activation was 487% (active) and the normalized cell count was 75.9%.
In the case of `CC(Sc1nncn1C)C(=O)Nc1cc(C(F)(F)F)ccc1N1CCOCC1` (centres undefined), the activation is reported as 0% (inactive) and the normalized cell count is reported as 135%.
With `C=CCN(c1ccc(C(=O)Nc2cc(C)cc(C)c2)cc1)S(C)(=O)=O` the activation was 8.11% (inactive) and the normalized cell count was 119%.
With `COc1ccc(-n2nc3c(c2NC(=O)c2ccc(N4C(=O)CCC4=O)cc2)CSC3)cc1` the activation was -5.88% (inactive) and the normalized cell count was 73.5%.
For `CN(c1ccccc1)c1ccc(/C=c2\s/c(=C(/C#N)C(=O)C(C)(C)C)n(Cc3ccco3)c2=O)cc1`, the activation was 178% (active) and the normalized cell count was 74.1%.
With `Cc1nnc(SCC(=O)N2CCOCC2)[nH]c1=O` the activation was 0% (inactive) and the normalized cell count was 145%.
With `O=C(CCc1[nH]c2ccccc2c1Sc1ccccc1)N(CCO)CCO` the activation was -6.9% (inactive) and the normalized cell count was 121%.
For `CC1(C)CC(=O)c2cnc3nc4ccccc4n3c2C1`, the activation was -76.2% (inactive) and the normalized cell count was 56.3%.
For `CC1CC(C)CN(C(=O)CSc2ccsc2[N+](=O)[O-])C1` (centres undefined), the activation was 0% (inactive) and the normalized cell count was 74.7%.
In the case of `CCOC(=O)c1c(NC(=O)c2ccc(Br)o2)sc2c1CCCC2`, the activation is reported as -3.7% (inactive) and the normalized cell count is reported as 119%.
In the case of `O=C(CN1C(=O)NC2(CCCCCC2)C1=O)NC1CC1`, the activation is reported as 542% (active) and the normalized cell count is reported as 78.5%.
For `OCCNCCOc1ccc(Cl)c(Cl)c1`, the activation was -3.85% (inactive) and the normalized cell count was 86.5%.
In the case of `O=C(CSc1nnc(-c2ccoc2)o1)N1CCOCC1`, the activation is reported as -9.09% (inactive) and the normalized cell count is reported as 105%.
With `CCN(CC)S(=O)(=O)c1cc(C(=O)Nc2ccccn2)ccc1C` the activation was 309% (inactive) and the normalized cell count was 42.6%.
For `O=C(CCCN1C(=O)CCC1=O)Nc1ccc(Cl)c(C(F)(F)F)c1`, the activation was 444% (active) and the normalized cell count was 46.3%.
For `COc1cc(/C=C/C(=O)OCC(=O)Nc2cccc(Oc3ccccc3)c2)ccc1O`, the activation was 3.57% (inactive) and the normalized cell count was 105%.
With `CSc1ccccc1NC(=O)Cc1ccc(Br)cc1` the activation was -3.85% (inactive) and the normalized cell count was 70.6%.
For `Cn1nc(-c2ccccc2)c(-c2nc(-c3ccc(Cl)cc3)no2)c1Cl`, the activation was 471% (active) and the normalized cell count was 71.1%.
In the case of `Cc1cc(NC(=O)COC(=O)COc2ccc(Cl)cc2C)c([N+](=O)[O-])cc1C`, the activation is reported as 0% (inactive) and the normalized cell count is reported as 143%.
In the case of `COc1cc(/C=C2/C(=O)ON=C2C)ccc1OCc1cccc(F)c1`, the activation is reported as 0% (inactive) and the normalized cell count is reported as 98.9%.
In the case of `COc1cc(/C=N/NC(=O)c2cc(C)n(-c3ccc(F)cc3)c2C)cc(OC)c1O`, the activation is reported as 129% (inactive) and the normalized cell count is reported as 121%.
In the case of `CC(C)NC(=O)C(=O)N/N=C/c1ccco1`, the activation is reported as 0% (inactive) and the normalized cell count is reported as 130%.
For `CCOC(=O)c1[nH]c2ccc(OC)cc2c1NC(=O)N1CCOCC1`, the activation was 3.57% (inactive) and the normalized cell count was 45.3%.
With `CCN(CC(=O)Nc1ccc(Cl)c(S(=O)(=O)N(C)C)c1)Cc1nc2ccccc2c(=O)[nH]1` the activation was 8.33% (inactive) and the normalized cell count was 83.9%.
With `Cc1ccc(N/N=C2\COC(C)(C)CC2=O)cc1` the activation was 7.14% (inactive) and the normalized cell count was 67.8%.
For `CC(C)CCC(C)NC(=O)c1ccc2nccnc2c1` (centres undefined), the activation was 6.67% (inactive) and the normalized cell count was 43.3%.
In the case of `COc1ccc(-c2noc(CSc3ccc(C)cc3)n2)cc1`, the activation is reported as 521% (active) and the normalized cell count is reported as 77.9%.
For `Cc1ccc(O)c(-c2cc(C(=O)NCc3ccccc3)[nH]n2)c1`, the activation was -7.14% (inactive) and the normalized cell count was 81.6%.
For `Cc1ccc(OC(=O)c2cc3ccccc3o2)cc1`, the activation was 79.3% (active) and the normalized cell count was 174%.
With `O=Cc1cn(Cc2ccccc2)nc1-c1cccnc1` the activation was 2.44% (inactive) and the normalized cell count was 212%.
In the case of `CC1CCCN(CCOCCOc2ccccc2-c2ccccc2)C1` (centres undefined), the activation is reported as 7.14% (inactive) and the normalized cell count is reported as 133%.
With `CC(C)(C)NC(=O)CN(C(=O)c1ccc(Cl)nc1)c1cccc2ccccc12` the activation was 108% (inactive) and the normalized cell count was 93%.
With `COc1ccc(CC(=O)NCc2nnc(SCC(=O)Nc3ncc(C)s3)n2C)cc1` the activation was -5.56% (inactive) and the normalized cell count was 192%.
With `O=C(CN1CCOCC1)N1CCCc2c1c(=O)oc1ccc(OCc3ccccc3)cc21` the activation was 21.5% (inactive) and the normalized cell count was 118%.
For `O=C(CSc1nc2ccc([N+](=O)[O-])cc2[nH]1)c1ccc(Cl)cc1`, the activation was -3.7% (inactive) and the normalized cell count was 85.9%.
With `CN(C)c1ccc(/C=C2\NC(=S)N(Cc3ccccc3)C2=O)cc1` the activation was 170% [may fluoresce] (active) and the normalized cell count was 95.4%.
In the case of `CCNC(=S)N(CCc1c(C)[nH]c2ccc(C)cc12)Cc1ccco1`, the activation is reported as 340% (active) and the normalized cell count is reported as 55.7%.
For `O=C(NCc1ccco1)c1nn2cccnc2c1Cl`, the activation was 0% (inactive) and the normalized cell count was 126%.
For `CC(C)C(C)(C#N)NC(=O)CSc1nncn1-c1ccccc1` (centres undefined), the activation was -7.14% (inactive) and the normalized cell count was 91.1%.
